Data as given in ChEMBL document CHEMBL3045005, “Synthesis and biological evaluation of new analogues of the active fungal metabolites N-(2-methyl-3-oxodecanoyl)-2-pyrroline and N-(2-methyl-3-oxodec-8-enoyl)-2-pyrroline (II)” (2000).
The source made the active and inactive calls. The calls are words filed in the database; no cut-off is given here.

Key:
Aspergillus parasiticus [1] = assay: Fungicidal activity against Aspergillus parasiticus CECT 2681 assessed as inhibition of radial mycelial growth at 100 ug/mL after 4 days; format: functional; details: CECT 2681, 96 h, read-out: GI
Summary of the method: (§1)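 Compounds in acetone incorporated into PDA at 100 µg/mL. Acetone-only plates were the negative control, and benomyl at 2.5 µg/mL was the positive control. Plates were inoculated with spores from 7-day-old PDA cultures and incubated at 28 °C for 4 days (6 days for R. necatrix and V. dahliae). Radial mycelial growth was measured and % inhibition calculated against the control. Triplicate determinations, mean ± SD, ANOVA/LSD.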

Oncopeltus fasciatus [2] = assay: Insecticidal activity against Oncopeltus fasciatus third-instar nymphs reared on diet based on sunflower seeds assessed as insect mortality at 5 to 10 ug/cm2 relative to untreated control; format: functional, organism-based
Trichoderma viride [3] = assay: Fungicidal activity against Hypocrea rufa CECT 2423 assessed as inhibition of radial mycelial growth at 100 ug/mL after 4 days; format: functional; details: CECT 2423, 96 h, read-out: GI; summary of the method: as §1
Penicillium italicum [4] = assay: Fungicidal activity against Penicillium italicum CECT 2294 assessed as inhibition of radial mycelial growth at 100 ug/mL after 4 days; format: functional; details: CECT 2294, 96 h, read-out: GI; summary of the method: as §1
Verticillium dahliae [5] = assay: Fungicidal activity against Verticillium dahliae CCM 269 assessed as inhibition of radial mycelial growth at 100 ug/mL after 6 days; format: functional; details: CCM 269, 144 h, read-out: GI; summary of the method: as §1
Alternaria alternata [6] = assay: Fungicidal activity against Alternaria tenuis CECT 2662 assessed as inhibition of radial mycelial growth at 100 ug/mL after 4 days; format: functional; details: CECT 2662, 96 h, read-out: GI; summary of the method: as §1
Trichothecium roseum [7] = assay: Fungicidal activity against Trichothecium roseum CECT 2410 assessed as inhibition of radial mycelial growth at 100 ug/mL after 4 days; format: functional; details: CECT 2410, 96 h, read-out: GI; summary of the method: as §1
Colletotrichum coccodes [8] = assay: Fungicidal activity against Colletotrichum coccodes CCM 327 assessed as inhibition of radial mycelial growth at 100 ug/mL after 4 days; format: functional; details: CCM 327, 96 h, read-out: GI; summary of the method: as §1
[9] = tested on: Colletotrichum gloeosporioides; assay: Fungicidal activity against Colletotrichum gloeosporioides CECT 2859 assessed as inhibition of radial mycelial growth at 100 ug/mL after 4 days; format: functional; details: CECT 2859, 96 h, read-out: GI; summary of the method: as §1
Geotrichum candidum [10] = assay: Fungicidal activity against Galactomyces geotrichum CCM 245 assessed as inhibition of radial mycelial growth at 100 ug/mL after 4 days; format: functional; details: CCM 245, 96 h, read-out: GI; summary of the method: as §1
[11] = tested on: Fusarium oxysporum f. sp. niveum; assay: Fungicidal activity against Fusarium oxysporum f. sp. niveum CCM 259 assessed as inhibition of radial mycelial growth at 100 ug/mL after 4 days; format: functional; details: CCM 259, 96 h, read-out: GI; summary of the method: as §1
[12] = tested on: Fusarium oxysporum f. sp. gladioli; assay: Fungicidal activity against Fusarium oxysporum f. sp. gladioli CCM 233 assessed as inhibition of radial mycelial growth at 100 ug/mL after 4 days; format: functional; details: CCM 233, 96 h, read-out: GI; summary of the method: as §1
Fusarium culmorum [13] = assay: Fungicidal activity against Fusarium culmorum CCM 172 assessed as inhibition of radial mycelial growth at 100 ug/mL after 4 days; format: functional; details: CCM 172, 96 h, read-out: GI; summary of the method: as §1
Oncopeltus fasciatus [14] = assay: Insecticidal activity against Oncopeltus fasciatus third-instar nymphs reared on diet based on sunflower seeds assessed as insect mortality at 7.5 ug/cm2 relative to untreated control; format: functional
Oncopeltus fasciatus [15] = assay: Insecticidal activity against Oncopeltus fasciatus third-instar nymphs reared on diet based on sunflower seeds assessed as insect mortality at 5 ug/cm2 relative to untreated control; format: functional
Oncopeltus fasciatus [16] = assay: Insecticidal activity against Oncopeltus fasciatus third-instar nymphs reared on diet based on sunflower seeds assessed as insect mortality at 10 ug/cm2 relative to untreated control; format: functional
Fusarium culmorum [17] = assay: Fungicidal activity against Fusarium culmorum CCM 172 assessed as inhibition of radial mycelial growth at 2.5 ug/mL after 4 days; format: functional; details: CCM 172, 96 h, read-out: GI
Summary of the method: (§2)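 Benomyl added to PDA at 2.5 µg/mL; acetone-only PDA plates served as controls. Plates were inoculated with spores from seven-day-old PDA cultures of each fungus and incubated at 28 °C for 4 days. Radial mycelial growth was measured and % inhibition was calculated against control-plate growth. Three independent determinations; means ± SD; ANOVA with LSD test.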

[18] = tested on: Fusarium oxysporum f. sp. gladioli; assay: Fungicidal activity against Fusarium oxysporum f. sp. gladioli CCM 233 assessed as inhibition of radial mycelial growth at 2.5 ug/mL after 4 days; format: functional; details: CCM 233, 96 h, read-out: GI; summary of the method: as §2
[19] = tested on: Fusarium oxysporum f. sp. niveum; assay: Fungicidal activity against Fusarium oxysporum f. sp. niveum CCM 259 assessed as inhibition of radial mycelial growth at 2.5 ug/mL after 4 days; format: functional; details: CCM 259, 96 h, read-out: GI; summary of the method: as §2
Geotrichum candidum [20] = assay: Fungicidal activity against Galactomyces geotrichum CCM 245 assessed as inhibition of radial mycelial growth at 2.5 ug/mL after 4 days; format: functional; details: CCM 245, 96 h, read-out: GI; summary of the method: as §2
[21] = tested on: Colletotrichum gloeosporioides; assay: Fungicidal activity against Colletotrichum gloeosporioides CECT 2859 assessed as inhibition of radial mycelial growth at 2.5 ug/mL after 4 days; format: functional; details: CECT 2859, 96 h, read-out: GI; summary of the method: as §2
Colletotrichum coccodes [22] = assay: Fungicidal activity against Colletotrichum coccodes CCM 327 assessed as inhibition of radial mycelial growth at 2.5 ug/mL after 4 days; format: functional; details: CCM 327, 96 h, read-out: GI; summary of the method: as §2
Trichothecium roseum [23] = assay: Fungicidal activity against Trichothecium roseum CECT 2410 assessed as inhibition of radial mycelial growth at 2.5 ug/mL after 4 days; format: functional; details: CECT 2410, 96 h, read-out: GI; summary of the method: as §2
Alternaria alternata [24] = assay: Fungicidal activity against Alternaria tenuis CECT 2662 assessed as inhibition of radial mycelial growth at 2.5 ug/mL after 4 days; format: functional; details: CECT 2662, 96 h, read-out: GI; summary of the method: as §2
Verticillium dahliae [25] = assay: Fungicidal activity against Verticillium dahliae CCM 269 assessed as inhibition of radial mycelial growth at 2.5 ug/mL after 6 days; format: functional; details: CCM 269, 144 h, read-out: GI
Summary of the method: as §2, with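 “cultures” for “cultures of each fungus”, “6” for “4”, “relative to control plates.” for “against control-plate growth.”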

[26] = tested on: Phytophthora citrophthora; assay: Fungicidal activity against Phytophthora citrophthora assessed as inhibition of radial mycelial growth at 2.5 ug/mL after 4 days; format: functional; details: 96 h, read-out: GI; summary of the method: as §2
Trichoderma viride [27] = assay: Fungicidal activity against Hypocrea rufa CECT 2423 assessed as inhibition of radial mycelial growth at 2.5 ug/mL after 4 days; format: functional; details: CECT 2423, 96 h, read-out: GI; summary of the method: as §2
Penicillium italicum [28] = assay: Fungicidal activity against Penicillium italicum CECT 2294 assessed as inhibition of radial mycelial growth at 2.5 ug/mL after 4 days; format: functional; details: CECT 2294, 96 h, read-out: GI; summary of the method: as §2
Aspergillus parasiticus [29] = assay: Fungicidal activity against Aspergillus parasiticus CECT 2681 assessed as inhibition of radial mycelial growth at 2.5 ug/mL after 4 days; format: functional; details: CECT 2681, 96 h, read-out: GI; summary of the method: as §2

Row | Structure (SMILES) | inhibition of growth at 100 µg/mL (Aspergillus parasiticus [1]) | Activity (Oncopeltus fasciatus [2]) | inhibition of growth at 100 µg/mL (Trichoderma viride [3]) | inhibition of growth at 100 µg/mL (Penicillium italicum [4]) | inhibition of growth at 100 µg/mL (Verticillium dahliae [5]) | inhibition of growth at 100 µg/mL (Alternaria alternata [6]) | inhibition of growth at 100 µg/mL (Trichothecium roseum [7]) | inhibition of growth at 100 µg/mL (Colletotrichum coccodes [8]) | inhibition of growth at 100 µg/mL [9] | inhibition of growth at 100 µg/mL (Geotrichum candidum [10]) | inhibition of growth at 100 µg/mL [11] | inhibition of growth at 100 µg/mL [12] | inhibition of growth at 100 µg/mL (Fusarium culmorum [13]) | other results
1 | CC(C(=O)C(C)(C)C(=O)N1CCCC1)c1cccc(Oc2ccccc2)c1 (stereo not drawn) | 37.9% | inactive | 38.7% | 17.8% | 22.7% | 55.2% | 53.2% | 55.7% | 62.2% | 11.7% | 36.9% | 34.8% | 16.3% | 
2 | CCCCCCCC(O)C(C)C(=O)N1CCCC1=O (stereo not drawn) | 31.5% | inactive | 38% | 33.3% | 45.9% | 38.1% | 19.6% | 69% | 36.6% | 0% | 33.3% | 36.5% | 24.3% | 
3 | CCCCCCCC(=O)N1CC=CC1 | 19.3% |  | 38% | 31.2% | 39.6% | 51.4% | 34.3% | 76.7% | 35.4% | 0% | 30.5% | 38.5% | 24.5% | mortality at 7.5 µg/cm2 (Oncopeltus fasciatus [14]): 100%; mortality at 5 µg/cm2 (Oncopeltus fasciatus [15]): 20%
4 | CC(C(=O)C(C)c1cccc(Oc2ccccc2)c1)C(=O)N1CCCC1 (stereo not drawn) | 27.9% | inactive | 30.7% | 22.2% | 19% | 39.5% | 46.6% | 37.6% | 41.4% | 12.3% | 17.4% | 23.1% | 23.5% | 
5 | CCCCCCCC(=C1C(=O)OC(C)(C)OC1=O)N1CC=CC1 | 39.3% |  | 54% | 29.9% | 13.9% | 21.1% | 38.6% | 18.8% | 29.9% | 23.9% | 28% | 26% | 39.7% | mortality at 10 µg/cm2 (Oncopeltus fasciatus [16]): 40%
6 | CC1=C(C2CC2)OC2CCCN2C1=O (stereo not drawn) | 11.3% | inactive | 0% | 23.6% | 65.4% | 23.9% | 0% | 37.8% | 11.8% | 0% | 26.2% | 24.1% | 38.9% | 
7 | CCCCNC(=O)n1c(NC(=O)OC)nc2ccccc21 [BENOMYL] |  |  |  |  |  |  |  |  |  |  |  |  |  | inhibition of growth at 2.5 µg/mL (Fusarium culmorum [17]): 87%; inhibition of growth at 2.5 µg/mL [18]: 11.1%; inhibition of growth at 2.5 µg/mL [19]: 100%; inhibition of growth at 2.5 µg/mL (Geotrichum candidum [20]): 0%; inhibition of growth at 2.5 µg/mL [21]: 100%; inhibition of growth at 2.5 µg/mL (Colletotrichum coccodes [22]): 100%; inhibition of growth at 2.5 µg/mL (Trichothecium roseum [23]): 100%; inhibition of growth at 2.5 µg/mL (Alternaria alternata [24]): 0%; inhibition of growth at 2.5 µg/mL (Verticillium dahliae [25]): 100%; inhibition of growth at 2.5 µg/mL [26]: 100%; inhibition of growth at 2.5 µg/mL (Trichoderma viride [27]): 100%; inhibition of growth at 2.5 µg/mL (Penicillium italicum [28]): 100%; inhibition of growth at 2.5 µg/mL (Aspergillus parasiticus [29]): 100%
8 | CCCCCCCC(=O)C(C)C(=O)N1CCCC1=O (stereo not drawn) | 31.7% | inactive | 21.1% | 8.6% | 56.2% | 47.5% | 49.5% | 52% | 35.6% | 24.4% | 21% | 26.8% | 18.1% | 
9 | CCCCCCCC(=O)CC(=O)N1CCCC1=O | 21.3% | inactive | 22% | 26.4% | 49.8% | 30.2% | 0% | 48.3% | 34.5% | 0% | 27.6% | 35.5% | 8.2% | 
